Data from ChEMBL document CHEMBL4033794, “Discovery of Trifluoromethyl Glycol Carbamates as Potent and Selective Covalent Monoacylglycerol Lipase (MAGL) Inhibitors for Treatment of Neuroinflammation” (J Med Chem, 2018).
Active and inactive are the calls of the source. The calls are words filed in the database; no cut-off is given here.

Assays:
Monoglyceride lipase = molecular target: T1, Monoglyceride lipase (Homo sapiens, UniProt Q99685); assay: Inhibition of recombinant human MAGL using fluorogenic-7HCA as substrate preincubated for 30 mins followed by substrate addition measured after 60 mins by fluorescence based assay
T1 sequence (Q99685 whole entry): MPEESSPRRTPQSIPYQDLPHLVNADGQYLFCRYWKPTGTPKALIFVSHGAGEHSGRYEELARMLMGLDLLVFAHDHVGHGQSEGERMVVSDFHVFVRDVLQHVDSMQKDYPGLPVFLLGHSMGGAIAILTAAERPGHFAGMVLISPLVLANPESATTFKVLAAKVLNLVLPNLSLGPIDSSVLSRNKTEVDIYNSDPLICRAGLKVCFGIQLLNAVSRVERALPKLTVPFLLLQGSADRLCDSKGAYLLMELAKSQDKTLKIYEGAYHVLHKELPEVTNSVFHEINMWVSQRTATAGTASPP

[1] = molecular target: T2, Monoglyceride lipase (Homo sapiens) (UniProt Q99685); assay: Inhibition of recombinant human MAGL assessed as Kintact to Ki ratio using fluorogenic-7HCA as substrate measured after 60 mins by fluorescence based assay
T2 sequence (whole entry): T1 sequence (Q99685 whole entry)
In short: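 Same MAGL fluorogenic setup (88 pM enzyme, 5 μM 7-HCA, HEPES pH 7.4 buffer) but substrate added immediately without preincubation; fluorescence read every minute to obtain progress curves across decreasing inhibitor concentrations; kobs derived per concentration and kinact/KI taken from plot of kobs versus concentration.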

[2] = molecular target: T3, Fatty-acid amide hydrolase 1 (Homo sapiens, UniProt O00519); assay: Inhibition of recombinant human FAAH using fluorogenic arachidonoyl-AMC as substrate preincubated for 30 mins followed by substrate addition measured after 60 mins by fluorescence based assay
T3 sequence (O00519 whole entry): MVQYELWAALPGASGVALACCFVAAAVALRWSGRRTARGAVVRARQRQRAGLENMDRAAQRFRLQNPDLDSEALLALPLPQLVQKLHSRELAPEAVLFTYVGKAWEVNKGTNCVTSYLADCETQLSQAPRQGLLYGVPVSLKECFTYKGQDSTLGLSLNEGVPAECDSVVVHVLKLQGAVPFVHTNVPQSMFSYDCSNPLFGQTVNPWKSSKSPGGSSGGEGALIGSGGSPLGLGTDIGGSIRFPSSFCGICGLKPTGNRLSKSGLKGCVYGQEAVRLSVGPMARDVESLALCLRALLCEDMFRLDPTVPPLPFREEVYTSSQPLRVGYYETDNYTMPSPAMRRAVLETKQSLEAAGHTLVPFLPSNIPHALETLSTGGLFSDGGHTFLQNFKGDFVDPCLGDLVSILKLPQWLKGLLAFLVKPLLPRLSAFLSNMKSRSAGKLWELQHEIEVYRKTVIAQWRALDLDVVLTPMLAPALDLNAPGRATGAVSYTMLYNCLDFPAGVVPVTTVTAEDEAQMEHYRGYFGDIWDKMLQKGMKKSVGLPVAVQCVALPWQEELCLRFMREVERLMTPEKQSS
In short: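 Human recombinant FAAH (0.0125 U final) in 50 mM Tris pH 9.0, 1 mM EDTA, preincubated 30 min at room temperature with compound (30 μM to 0.3 nM final); arachidonoyl-AMC 5 μM added, 60 min reaction, read Ex/Em 355/460. Inhibition vs no-compound and full-inhibition controls; four-parameter fit; geometric mean of ≥3 experiments.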

[3] = Lipophilicity, log D of the compound by HPLC analysis; format: physicochemical
In short: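 LogD determined by an HPLC-based (eLogD) method.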

[4] = Intrinsic clearance in human liver microsomes; format: ADME, microsome; conditions: read-out: CLH
In short: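 Substrate depletion in human liver microsomes; intrinsic clearance scaled to mL/min/kg.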

Homo sapiens = species on record: Homo sapiens; assay: Selectivity ratio of IC50 for recombinant human FAAH to IC50 for recombinant human MAGL
[5] = Kinetic solubility of the compound at pH 7.4; format: physicochemical; conditions: buffer, read-out: Kinetic_solubility
[6] = molecular target: T4, CES1 (liver carboxylesterase 1) (Homo sapiens, UniProt P23141); assay: (§1) Inhibition of human CES1 at 10 uM
T4 sequence (P23141 whole entry): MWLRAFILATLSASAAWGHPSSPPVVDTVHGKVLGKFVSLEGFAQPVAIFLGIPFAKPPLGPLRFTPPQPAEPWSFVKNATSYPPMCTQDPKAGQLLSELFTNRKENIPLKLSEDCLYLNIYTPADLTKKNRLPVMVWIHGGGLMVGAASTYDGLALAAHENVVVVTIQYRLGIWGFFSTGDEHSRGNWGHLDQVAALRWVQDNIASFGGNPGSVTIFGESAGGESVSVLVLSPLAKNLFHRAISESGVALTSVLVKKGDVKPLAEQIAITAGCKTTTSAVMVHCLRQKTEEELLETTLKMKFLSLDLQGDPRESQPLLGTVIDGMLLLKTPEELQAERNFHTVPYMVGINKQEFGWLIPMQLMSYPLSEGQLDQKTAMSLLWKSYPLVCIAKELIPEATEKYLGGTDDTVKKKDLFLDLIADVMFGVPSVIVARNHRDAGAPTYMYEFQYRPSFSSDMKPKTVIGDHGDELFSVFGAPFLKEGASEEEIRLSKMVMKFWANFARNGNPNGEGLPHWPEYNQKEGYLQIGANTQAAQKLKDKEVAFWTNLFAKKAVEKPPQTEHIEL
In short: (§2)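 Panel of 42 human serine hydrolases, each exposed to inhibitor at 10 µM; activity expressed as percent inhibition.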

[7] = molecular target: T5, Monoacylglycerol lipase ABHD6 (Homo sapiens) (UniProt Q9BV23); assay: Inhibition of human ABHD6 at 10 uM; in short: as §2
T5 sequence (whole entry): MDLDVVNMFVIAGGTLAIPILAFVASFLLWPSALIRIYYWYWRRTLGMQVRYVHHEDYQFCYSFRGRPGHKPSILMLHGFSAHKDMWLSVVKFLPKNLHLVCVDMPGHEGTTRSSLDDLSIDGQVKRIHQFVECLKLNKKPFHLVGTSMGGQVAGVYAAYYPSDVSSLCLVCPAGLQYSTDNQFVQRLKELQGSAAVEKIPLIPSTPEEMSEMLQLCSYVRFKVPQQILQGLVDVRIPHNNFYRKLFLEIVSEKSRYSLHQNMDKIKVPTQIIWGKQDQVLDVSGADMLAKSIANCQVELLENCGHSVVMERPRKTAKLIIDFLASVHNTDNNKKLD

[8] = Lipophilicity, log D of the compound at pH 7.4 by shake flask method; format: physicochemical; conditions: buffer
Liver carboxylesterase 1 = molecular target: T6, Liver carboxylesterase 1 (Homo sapiens, UniProt P23141); assay: as §1; conditions: 10 µM; in short: as §2
T6 sequence (P23141 whole entry): T4 sequence (P23141 whole entry)

Cocaine esterase = molecular target: T7, Cocaine esterase (Homo sapiens, UniProt O00748); assay: Inhibition of human CES2 at 10 uM; in short: as §2
T7 sequence (O00748 whole entry): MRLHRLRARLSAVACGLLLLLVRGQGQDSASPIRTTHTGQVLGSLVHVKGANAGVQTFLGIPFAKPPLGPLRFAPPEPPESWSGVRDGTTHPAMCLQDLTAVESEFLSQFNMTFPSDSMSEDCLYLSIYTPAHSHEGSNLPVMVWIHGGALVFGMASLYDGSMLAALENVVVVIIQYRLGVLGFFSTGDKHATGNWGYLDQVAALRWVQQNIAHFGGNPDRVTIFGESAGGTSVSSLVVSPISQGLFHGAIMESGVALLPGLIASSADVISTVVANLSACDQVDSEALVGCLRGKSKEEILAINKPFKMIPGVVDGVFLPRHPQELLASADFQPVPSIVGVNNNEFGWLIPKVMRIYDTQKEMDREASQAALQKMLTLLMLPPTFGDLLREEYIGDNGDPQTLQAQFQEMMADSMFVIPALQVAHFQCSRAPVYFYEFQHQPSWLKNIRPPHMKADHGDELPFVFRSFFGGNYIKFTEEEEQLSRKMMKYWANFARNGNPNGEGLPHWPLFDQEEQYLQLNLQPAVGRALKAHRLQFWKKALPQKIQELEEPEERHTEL

[9] = molecular target: T8, Fatty-acid amide hydrolase 1 (Homo sapiens) (UniProt O00519); assay: Inhibition of human FAAH at 10 uM; in short: as §2
T8 sequence (whole entry): T3 sequence (O00519 whole entry)

[10] = molecular target: T9, Fatty-acid amide hydrolase 2 (Homo sapiens) (UniProt Q6GMR7); assay: Inhibition of human FAAH2 at 10 uM; in short: as §2
T9 sequence (whole entry): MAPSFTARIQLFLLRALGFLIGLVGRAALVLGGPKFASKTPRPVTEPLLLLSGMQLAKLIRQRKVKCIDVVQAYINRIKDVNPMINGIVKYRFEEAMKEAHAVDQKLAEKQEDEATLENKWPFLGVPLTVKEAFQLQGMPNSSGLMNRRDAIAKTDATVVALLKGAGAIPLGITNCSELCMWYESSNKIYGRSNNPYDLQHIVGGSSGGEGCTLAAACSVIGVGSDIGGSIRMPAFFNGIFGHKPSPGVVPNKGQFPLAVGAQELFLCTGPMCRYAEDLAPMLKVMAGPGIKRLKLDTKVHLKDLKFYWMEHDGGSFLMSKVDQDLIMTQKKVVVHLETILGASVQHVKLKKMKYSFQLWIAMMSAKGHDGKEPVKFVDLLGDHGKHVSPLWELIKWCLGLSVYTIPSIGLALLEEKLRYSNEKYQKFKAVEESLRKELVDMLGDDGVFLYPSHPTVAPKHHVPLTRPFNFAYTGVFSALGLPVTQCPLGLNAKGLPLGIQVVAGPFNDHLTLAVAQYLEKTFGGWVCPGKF

| SMILES | IC50 (Monoglyceride lipase) [nM] | Ratio [1] [M⁻¹ s⁻¹] | IC50 [2] [nM] | logD [3] | other results |
| --- | --- | --- | --- | --- | --- |
| COC[C@@H](OC(=O)N1C[C@@H]2[C@H](C1)[C@H]2c1ccn(-c2ccc(F)cc2)n1)C(F)(F)F | 354 | 110 | 1940 | 4.2 |  |
| O=C(Oc1ccc([N+](=O)[O-])cc1)N1CCC(C(O)(c2ccc3c(c2)OCO3)c2ccc3c(c2)OCO3)CC1 |  |  | > 11000 | 5.1 |  |
| O=C(OC(C(F)(F)F)C(F)(F)F)N1C[C@@H]2[C@H](C1)[C@H]2c1ccn(-c2ccc(F)cc2)n1 | 1 to 1.4 | 41700 | 4300 | 5.6 | Ratio IC50 (Homo sapiens): 3000 to 4300; solubility kinetic [5]: < 1 µM; inhibition at 10 µM [6]: 58%; inhibition [7]: 95% |
| O=C(OC[C@@H](O)C(F)(F)F)N1C[C@@H]2[C@H](C1)[C@H]2c1ccn(-c2ccc(F)cc2)n1 | 132 | 244 | > 30000 | 4 | CLint scaled [4]: 9.4 mL/min/kg |
| O=C(OCC(F)(F)F)N1C[C@@H]2[C@H](C1)[C@H]2c1ccn(-c2ccc(F)cc2)n1 | 445 | 103 | 970 | 4.2 |  |
| CC(OC(=O)N1C[C@@H]2[C@H](C1)[C@H]2c1ccn(-c2ccc(F)cc2)n1)C(F)(F)F (some centres not stated) | 242 |  | > 23000 | 4.8 | Ratio IC50 (Homo sapiens): > 95 |
| O=C(Oc1ccc([N+](=O)[O-])cc1)N1C[C@@H]2[C@H](C1)[C@H]2c1ccn(-c2ccc(F)cc2)n1 | 24 | 2880 | 18 |  | logD [8]: 4.2 |
| O=C(ON1C(=O)CCC1=O)N1C[C@@H]2[C@H](C1)[C@H]2c1ccn(-c2ccc(F)cc2)n1 | 46 | 156 | 3600 |  | logD [8]: 2.6; inhibition (INH) (Liver carboxylesterase 1): Not Active; inhibition [7]: inactive; inhibition (INH) (Cocaine esterase): Not Active; inhibition [9]: inactive; inhibition [10]: inactive |

The next lines start with results.

| IC50 (Monoglyceride lipase) [nM] | Ratio [1] [M⁻¹ s⁻¹] | IC50 [2] [nM] | logD [3] | SMILES | other results |
| --- | --- | --- | --- | --- | --- |
| 582 | 4570 | > 12000 | 4.2 | O=C(O[C@H](CCO)C(F)(F)F)N1C[C@@H]2[C@H](C1)[C@H]2c1ccn(-c2ccc(F)cc2)n1 | CLint scaled [4]: < 12 mL/min/kg |
| 890 |  | 26000 | 3.9 | O=C(O[C@@H](CO)C(F)(F)F)N1C[C@@H]2[C@H](C1)[C@H]2c1ccn(-c2ccc(F)cc2)n1 | CLint scaled [4]: < 8 mL/min/kg |
| 6 |  | 14000 | 3.9 | O=C(OC(CO)C(F)(F)F)N1C[C@@H]2[C@H](C1)[C@H]2c1ccn(-c2ccc(F)cc2)n1 (some centres not stated) |  |
| 26 | 1580 | 1900 | 4.3 | O=C(O[C@H](CF)C(F)(F)F)N1C[C@@H]2[C@H](C1)[C@H]2c1ccn(-c2ccc(F)cc2)n1 | Ratio IC50 (Homo sapiens): 73 |
